Active and inactive are the calls of the source. The rule behind the calls is not given here.

We go through one compound from ChEMBL document CHEMBL4613270, “Structure-Activity Relationship Study Enables the Discovery of a Novel Berberine Analogue as the RXRα Activator to Inhibit Colon Cancer” (J Med Chem, 2020).

One data set deals with SW-620. Nature of the data set: Inhibition of cell proliferation of human SW620 cells at 40 to 80 uM incubated for 15 hrs by EdU assay. It counts as functional, cell-based. In a few lines: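 Colon cancer cells treated for 15 h. Proliferation measured in 96-well plates using an EdU incorporation kit, with cells examined under a fluorescence microscope.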
Data set [1] addresses T1, Retinoic acid receptor RXR-alpha (Homo sapiens) (UniProt P19793).
T1 sequence (whole entry): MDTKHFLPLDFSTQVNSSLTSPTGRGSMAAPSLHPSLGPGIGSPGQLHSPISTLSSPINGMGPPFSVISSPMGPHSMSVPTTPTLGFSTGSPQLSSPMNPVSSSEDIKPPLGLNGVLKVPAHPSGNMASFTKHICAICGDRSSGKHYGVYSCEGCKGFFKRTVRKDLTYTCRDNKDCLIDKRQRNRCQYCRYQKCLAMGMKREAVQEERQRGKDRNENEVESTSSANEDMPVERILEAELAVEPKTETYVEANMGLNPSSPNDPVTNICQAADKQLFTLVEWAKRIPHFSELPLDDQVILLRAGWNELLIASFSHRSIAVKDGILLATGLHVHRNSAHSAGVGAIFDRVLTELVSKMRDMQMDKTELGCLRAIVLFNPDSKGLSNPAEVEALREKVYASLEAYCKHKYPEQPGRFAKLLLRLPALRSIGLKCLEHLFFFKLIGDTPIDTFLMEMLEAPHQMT
Briefly: Activation of RXRalpha in human KM12C cells assessed as increase transactivational activity on RXRE at 25 to 50 uM incubated for 15 hrs by luciferase reporter gene assay. It counts as cell-based. In a few lines: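 Endogenous RXRα transactivation on an RXRE luciferase reporter, lipofection-transfected; compound added 20 h post-transfection for 15 h; lysis in passive lysis buffer at 4 °C, 1 h; firefly and Renilla luciferase activities read by dual-luciferase assay.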
A general note: Reporter assays use an easily measured gene product as a stand-in for the process of interest.

Another data set deals with KM12C. Briefly: Inhibition of cell proliferation of human KM12C cells up to 100 uM in presence of RXRalpha shRNA incubated for 15 hrs by MTT assay. It counts as functional, cell-based. A digest of the protocol:
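KM12C cells were transfected with control or RXRα-targeting shRNA, seeded at 1×10^4 cells/well and incubated overnight at 37 °C. Compound was then added for 15 h. MTT (5 mg/mL stock) was incubated 4 h at 37 °C, formazan dissolved in DMSO, and absorbance read at 570 nm.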

Data set [2] has as its target T1, Retinoic acid receptor RXR-alpha (Homo sapiens). Briefly: Activation of RXRalpha in human KM12C cells assessed as reduction in Cdc2 protein expression at 25 to 50 uM incubated for 15 hrs in presence of RXRalpha shRNA by Western blot analysis. It counts as cell-based.
Data set [3] shares this target. Nature of the data set: Activation of RXRalpha in human KM12C cells assessed as reduction in c-Myc protein expression at 25 to 50 uM incubated for 15 hrs in presence of RXRalpha shRNA by Western blot analysis. It counts as cell-based. On the technique in general: A western blot detects proteins with antibodies after separation by electrophoresis.
The target is the same in data set [4]. Nature of the data set: Activation of RXRalpha in human KM12C cells assessed as reduction in c-Myc mRNA expression at 25 to 50 uM incubated for 15 hrs in presence of RXRalpha shRNA by real-time PCR analysis. The data set is classed as cell-based. A general note: Quantitative PCR measures a nucleic acid by following its amplification.
Data set [5] shares this target. Nature of the data set: Activation of RXRalpha in human KM12C cells assessed as increase in p21 (WAF1/CIP1) protein expression at 25 to 50 uM incubated for 15 hrs in presence of RXRalpha shRNA by Western blot analysis. It counts as cell-based.
Data set [6] is described as follows: Hepatotoxicity in BALB/c mouse xenografted with human KM12C cells assessed as induction of hepatomegaly by measuring body weight ratio at 100 mg/kg, ig dosed daily for 15 days. It counts as toxicity, organism-based. The note with it: in vivo, po, 360 h.
A short description of data set [7]: Toxicity in human HIEC6 cells assessed a reduction in cell viability at 6.25 to 100 uM incubated for 15 hrs by MTT assay. The data set is classed as cell-based. In a few lines:
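HIEC-6 cells grown in MEM with 4% FBS, HEPES, GlutaMAX and 10 ng/mL EGF. MEF cells grown in DMEM high glucose with 10% FBS. Cells plated at 1×10⁴ per well and treated with a concentration series for 15 h. Viability read by MTT: 4 h at 37 °C, DMSO solubilization, absorbance at 570 nm.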

Take `COc1ccc2c(c1)CC[n+]1cc3c(OC)cccc3cc1-2.[Cl-]`: the inhibition result with SW-620 is “Active”. For the same compound, the outcome in data set [1] was Active. For the same compound, the inhibition entry in the data set on KM12C was “inactive”. Also, the outcome in data set [2], in data set [3], in data set [4] and in [5] was inactive. Also, the Activity entry in [6] and in [7] was “Non-Toxic” in each case.
